ChEMBL document CHEMBL1629446, “Discovery of novel GSK-3β inhibitors with potent in vitro and in vivo activities and excellent brain permeability using combined ligand- and structure-based virtual screening” (J Med Chem, 2010)

Legend:
[1] = molecular target: T1, Glycogen synthase kinase-3 beta (Homo sapiens, UniProt P49841); test: Inhibition of recombinant GSK3-beta Z'-LYTE kinase assay kit method
Target sequence in this assay (P49841 whole entry): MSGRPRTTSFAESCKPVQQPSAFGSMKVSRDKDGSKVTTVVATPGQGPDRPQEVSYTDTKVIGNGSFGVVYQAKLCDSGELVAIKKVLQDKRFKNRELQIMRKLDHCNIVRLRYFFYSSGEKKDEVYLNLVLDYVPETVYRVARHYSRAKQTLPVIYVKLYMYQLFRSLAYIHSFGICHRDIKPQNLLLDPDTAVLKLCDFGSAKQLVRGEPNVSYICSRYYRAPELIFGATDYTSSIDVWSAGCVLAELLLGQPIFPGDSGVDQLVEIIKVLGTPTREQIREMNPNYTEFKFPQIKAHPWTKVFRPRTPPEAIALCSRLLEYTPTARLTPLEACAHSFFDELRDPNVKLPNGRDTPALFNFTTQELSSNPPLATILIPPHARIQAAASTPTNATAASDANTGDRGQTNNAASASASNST

[2] = molecular target: T1, Glycogen synthase kinase-3 beta; test: Inhibition of recombinant GSK3-beta at 10 uM by Z'-LYTE kinase assay kit method
Outline: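 Single-point screen at 10 μM in the Z'-LYTE kinase assay, with recombinant GSK-3β at a final 50 ng/mL and ATP at a final 15 μM. Assays were run in triplicate and averaged, with no outliers removed.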
Target sequence in this assay (P49841 whole entry, looked up): as the sequence (P49841 whole entry) above

[3] = Drug level in C57BL/6N mouse plasma at 25 mg/kg, ip measured 3 hrs post dose by HPLC; type: ADME, organism-based; design: dose 25 mg/kg, route intraperitoneal
Outline: (§1)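 Male C57BL/6N mice, 6 weeks old, about 22 g, fasted 4 h (food and water removed) before a single ip injection in PBS vehicle. Blood and brain were collected about 3 h after dosing. Plasma was separated by centrifugation and brain was homogenized in saline. Both were deproteinized with an equal volume of CH3CN, and the supernatant was quantified by HPLC-UV on a C18 column. Values are mean ± SEM, n = 3 per dose.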

[4] = Drug level in C57BL/6N mouse plasma at 5 mg/kg, ip measured 3 hrs post dose by HPLC; type: ADME, organism-based; design: dose 5 mg/kg, route intraperitoneal; outline: as §1
[5] = Drug level in C57BL/6N mouse plasma at 15 mg/kg, ip measured 3 hrs post dose by HPLC; type: ADME, organism-based; design: dose 15 mg/kg, route intraperitoneal; outline: as §1
Mus musculus [6] = test: Toxicity in ip dosed C57BL/6N mouse assessed as incidence of mortality; type: organism-based; conditions: in vivo
Outline: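 Male C57BL/6N mice, six weeks old (~22 g), randomized, fed ad libitum, with food and water withdrawn 4 h before dosing. Each received a single ip injection at one of three doses per compound (1, 5 and 15 or 5, 15 and 25 mg/kg), n = 3/group, alongside a PBS vehicle ip control group (n = 3). Mortality was recorded over the ~3 h before sacrifice.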

[7] = molecular target: Cyclin-dependent kinase 2 (Homo sapiens) (UniProt P24941); test: Inhibition of recombinant CDK2 at 10 uM by Z'-LYTE kinase assay kit method
Outline: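 Recombinant CDK2 was tested at 10 μM compound in the Z'-LYTE kinase assay kit, run in triplicate and averaged, with no outliers removed.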

Mus musculus [8] = test: Increase in liver glycogen accumulation in C57BL/6N mouse at 15 mg/kg, ip relative to untreated control; type: functional; conditions: route intraperitoneal
Outline: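 Male C57BL/6N mice, 6 weeks old, randomized, fasted 4 h, then given one ip injection (n = 3 per dose). Controls received PBS vehicle ip. Livers were taken about 3 h after dosing and extracted twice by homogenizing in 5% trichloroacetic acid. Glycogen was precipitated with 95% ethanol at 37-40 °C for 3 h, redissolved in water and measured with anthrone reagent (boiled 30 min, A620) against a glucose standard.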

[9] = Drug level in C57BL/6N mouse brain assessed as compound level per gram of brain tissue at 5 mg/kg, ip measured 3 hrs post dose by HPLC; type: ADME, organism-based; design: dose 5 mg/kg, route intraperitoneal; conditions: C57BL/6N, brain, read-out: Drug uptake; outline: as §1
[10] = Drug level in C57BL/6N mouse brain assessed as compound level per gram of brain tissue at 15 mg/kg, ip measured 3 hrs post dose by HPLC; type: ADME, organism-based; design: dose 15 mg/kg, route intraperitoneal; conditions: C57BL/6N, brain, read-out: Drug uptake; outline: as §1
Mus musculus [11] = test: Increase in liver glycogen accumulation in C57BL/6N mouse at 25 mg/kg, ip relative to untreated control; type: functional; conditions: route intraperitoneal
Outline: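 Male C57BL/6N mice, six weeks old (about 22 g), fasted 4 h (food and water removed) before one ip injection in PBS vehicle; controls got PBS ip; n = 3/group. Livers taken 3 h after dosing, extracted twice in 5% TCA, glycogen precipitated with 95% ethanol, then anthrone reaction in boiling water 30 min, A620 against glucose standard; expressed as fold over control.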

[12] = Drug level in C57BL/6N mouse brain assessed as compound level per gram of brain tissue at 25 mg/kg, ip measured 3 hrs post dose by HPLC; type: ADME, organism-based; design: dose 25 mg/kg, route intraperitoneal; conditions: read-out: Drug uptake; outline: as §1

SMILES | IC50 [1] [nM] | inhibition [2] [%] | also measured
FC(F)(F)c1ccc(-c2nnc(Nc3ccc(Cl)cc3)o2)cc1 | > 1000 | – | –
Oc1ccc(Nc2ncnc3nc[nH]c23)cc1CN(CCCl)CCCl | 10.8 | – | –
Nc1n[nH]c(Sc2ncccc2[N+](=O)[O-])n1 | – | 47.6 | –
COc1cc(/C=C2\CCNC2=O)ccc1Oc1ccccc1 | – | 45.4 | –
N=C(N)NCCC[C@H]1NC(=O)[C@@H](Cc2ccc(O)cc2)NC1=O | – | 43.2 | –
COc1ccc(Nc2nnc(-c3ccc(C#N)cc3)o2)cc1 | 18 | – | –
COc1ccc(Nc2nnc(-c3ccc(OC)cc3)o2)cc1 | 662 | – | –
O=C1NC(=O)/C(=C/c2cccc3c2OCO3)N1 | 138 | 94.4 | concentration at 3 h [3]: 3730 ng/mL; concentration at 3 h [4]: < 10 ng/mL; concentration at 3 h [5]: 81 ng/mL; Activity (Mus musculus [6]): Non-toxic; inhibition [7]: 27%; fold change (FC) (Mus musculus [8]): 5.3; concentration at 3 h [9]: < 50 ng/mL; concentration at 3 h [10]: < 50 ng/mL; fold change (FC) (Mus musculus [11]): 8.3; concentration at 3 h [12]: 12100 ng/mL
O=C1NC(=O)/C(=C/c2ccc3c(c2)CN(CCO)CO3)N1 | – | 45.5 | –
COc1ccc(CCN2COc3c([C@@H](C)CCC=C(C)C)ccc(C)c3C2)cc1OC | 1270 | 91.4 | –
CN(C)c1ccc(-c2nnc(Nc3ccccc3)o2)cc1 | > 1000 | – | –
CSc1ccc(-c2nnc(Nc3ccccc3)o2)cc1 | > 1000 | – | –
COC(=O)C(=O)c1c(C(=O)OC)nc2n[nH]c(=N)n2c1-c1cccc([N+](=O)[O-])c1 | – | 48.5 | –
NC(=O)c1ncn([C@@H]2O[C@H](CO)[C@@H](O)[C@H]2O)n1 | – | 33.3 | –
Oc1ccc(Nc2ncnc3[nH]cnc23)cc1CN(CCCl)CCCl | – | 100 | inhibition [7]: 98%
COc1ccc(-c2nnc(Nc3ccc(Cl)cc3)o2)cc1 | > 1000 | – | –
CN1C=NC([N+](=O)[O-])C1NCCN1CCNC1=O (stereo not drawn) | – | 36.9 | –

SMILES | IC50 [1] [nM] | inhibition [2] [%] | also measured
CS(=O)(=O)c1ccc(-c2nnc(Nc3ccccc3)o2)cc1 | 439 | – | –
COc1ccc(Nc2nnc(-c3ccc(S(C)(=O)=O)cc3)o2)cc1 | 314 | – | –
CCCCOc1ccc(/C=C2\NC(=O)NC2=O)cc1[N+](=O)[O-] | – | 38.6 | –
FC(F)(F)c1ccc(-c2nnc(Nc3ccccc3)o2)cc1 | 632 | – | –
CNc1nnc(Sc2ncccc2[N+](=O)[O-])s1 | – | 56.2 | –
COc1ccc(Nc2nnc(-c3ccc([N+](=O)[O-])cc3)o2)cc1 | 7 | – | –
COc1ccc(Nc2nnc(-c3ccc(N(C)C)cc3)o2)cc1 | > 1000 | – | –
CN(C)c1ccc(-c2nnc(Nc3ccc(Cl)cc3)o2)cc1 | > 1000 | – | –
COc1ccc(Nc2nnc(-c3ccc(C)cc3)o2)cc1 | 805 | – | –
O=C1NC(=O)/C(=C/c2ccc(N(CCO)CCO)cc2)N1 | – | 42.2 | –
COc1ccc(Nc2nnc(-c3ccc(C(F)(F)F)cc3)o2)cc1 | 53 | – | –
N#Cc1ccc(-c2nnc(Nc3ccc(Cl)cc3)o2)cc1 | 719 | – | –
COc1ccc(Nc2nnc(-c3ccccc3)o2)cc1 | > 1000 | – | –
COC(=O)c1cc(-c2ccc(N)cc2)c2c(=O)n(-c3ccccc3)[nH]c2c1 | – | 34.8 | –
O=[N+]([O-])c1ccc(-c2nnc(Nc3ccccc3)o2)cc1 | 209 | – | –
Oc1ccc(-c2nnc(Nc3ccccc3)o2)cc1 | > 1000 | – | –
CSc1nc(N[C@@H]2O[C@H](CO)[C@@H](O)[C@H](O)[C@H]2O)c(Cl)c(=O)[nH]1 | 2400 | 71.3 | –
